Measured values as given in ChEMBL document CHEMBL4665889, “Design, Synthesis, and Pharmacological Characterization of a Neutral, Non-Prodrug Thrombin Inhibitor with Good Oral Pharmacokinetics” (J Med Chem, 2020).

Assays:
[1] = Clearance in Wistar rat hepatocytes at 1 uM incubated up to 90 mins by LC-MS/MS analysis; assay type: ADME, cell-based, Hepatocyte; conditions: for CLhep predicted at 1 µM: Wistar
Summary of the method: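 Fresh male Wistar rat hepatocytes, 1 × 10⁶ viable cells/mL, in Williams' medium E at 37 °C, pH 7.4, with 1 μM substrate and <1% acetonitrile. Samples at 2–90 min quenched in acetonitrile and analysed by LC-MS/MS.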

[2] = target: T1, Nuclear receptor subfamily 1 group I member 2 (Homo sapiens, UniProt O75469); test: Activation of human PXR expressed in human HepG2 cells; assay type: ADME, cell-based
T1 sequence (O75469 whole entry): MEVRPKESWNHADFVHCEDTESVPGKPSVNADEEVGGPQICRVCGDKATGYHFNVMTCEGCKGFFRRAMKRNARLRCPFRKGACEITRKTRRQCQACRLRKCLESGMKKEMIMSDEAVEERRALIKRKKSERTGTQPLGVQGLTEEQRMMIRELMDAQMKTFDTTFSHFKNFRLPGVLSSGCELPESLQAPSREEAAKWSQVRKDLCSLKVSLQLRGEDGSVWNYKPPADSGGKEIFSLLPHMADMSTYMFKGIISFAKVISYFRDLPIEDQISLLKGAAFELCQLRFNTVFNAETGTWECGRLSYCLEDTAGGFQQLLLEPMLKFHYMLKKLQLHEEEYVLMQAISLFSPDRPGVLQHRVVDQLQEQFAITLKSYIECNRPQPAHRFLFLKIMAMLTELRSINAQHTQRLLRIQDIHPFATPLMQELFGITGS
Summary of the method: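 HepG2 cells transiently co-transfected with human PXR and a luciferase reporter under the human CYP3A4 promoter, 48 h before readout. 24 h after seeding, 1:3 serial dilutions (2 nM to 50 μM, 0.5% DMSO) added. Luminescence normalized to rifampicin (100%) and DMSO (0%). MEC is the lowest concentration raising signal above 4-fold SD of DMSO background.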

[3] = Permeability from apical to basolateral side in human Caco2 cells incubated for 2 hrs by LC-MS/MS analysis; assay type: ADME, cell-based; conditions: Caco-2
Summary of the method: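 Caco-2 cells grown 15 d on 0.4 μm inserts, TEER ≥600 Ω. Compound (DMSO stock diluted 100-fold) in HBSS pH 7.4 with 10 mM HEPES and 20 mM glucose, added apically or basolaterally. Incubated 2 h at 37 °C and analysed by LC-MS/MS. Papp = (Vr/P0)·(1/S)·(P2/t); mean and SD.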

[4] = Half life in Wistar Hannover rat at 0.3 to 0.5 mg/kg, iv by LC-MS/MS analysis; assay type: ADME, organism-based; conditions: in vivo, dose 0.3-0.5 mg/kg, time <=24 hrs
Summary of the method: (§1)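 Male Wistar Hannover rats, catheterized under isoflurane; one day later iv injection into lateral tail vein at 0.3 to 0.5 mg/kg in plasma containing 2% DMSO. Blood sampled via catheter from 0.033 to 24 h. Plasma precipitated with acetonitrile, analysed by LC-MS/MS (10 mM ammonium acetate pH 3.0/acetonitrile gradient). PK parameters calculated from plasma concentrations.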

[5] = Volume of distribution at steady state in Wistar Hannover rat at 0.3 to 0.5 mg/kg, iv by LC-MS/MS analysis; assay type: ADME, organism-based; conditions: in vivo, dose 0.3-0.5 mg/kg, time <=24 hrs, read-out: Vdss; summary of the method: as §1
[6] = Ratio of drug level in blood to plasma in Wistar Hannover rat at 0.3 to 0.5 mg/kg, iv by LC-MS/MS analysis; assay type: ADME, organism-based; conditions: blood and plasma, dose 0.3-0.5 mg/kg, time <=24 hrs
[7] = AUC/dose in Wistar Hannover rat at 0.3 to 0.5 mg/kg, iv by LC-MS/MS analysis; assay type: ADME, organism-based; conditions: in vivo, dose 0.3-0.5 mg/kg, time <=24 hrs; summary of the method: as §1
[8] = Blood clearance in Wistar Hannover rat at 0.3 to 0.5 mg/kg, iv by LC-MS/MS analysis; assay type: ADME, organism-based; conditions: whole blood, dose 0.3-0.5 mg/kg, time <=24 hrs; summary of the method: as §1
[9] = MRT in Wistar Hannover rat at 0.3 to 0.5 mg/kg, iv by LC-MS/MS analysis; assay type: ADME, organism-based; conditions: in vivo, dose 0.3-0.5 mg/kg, time <=24 hrs; summary of the method: as §1
[10] = target: T1, Nuclear receptor subfamily 1 group I member 2; test: Activation of human PXR human hepatocytes assessed as induction of CYP3A4 mRNA expression incubated for 48 hrs by qPCR analysis; assay type: ADME, tissue-based, Hepatocyte
Summary of the method: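 Human hepatocytes in collagen sandwich, cultured 1 d, then treated with eight 1:3 serial concentrations for 2 consecutive days with daily media change. mRNA isolated on magnetic beads, reverse transcribed, and quantified by TaqMan qRT-PCR against actin/tubulin. Fold induction over vehicle by ΔΔCt; NOEL reported.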

[11] = Oral bioavailability in Wistar Hannover rat at 1 mg/kg by LC-MS/MS analysis; assay type: ADME, organism-based; conditions: in vivo, time <=24 hrs
Summary of the method: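 Catheterized male Wistar Hannover rats dosed by gavage at 1 mg/kg in 10% ethanol/40% PEG/50% water. Blood taken via catheter at 0.083 to 24 h. Plasma precipitated with acetonitrile and analysed by LC-MS/MS. Bioavailability derived against iv dosing at 0.3 to 0.5 mg/kg.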

Row | SMILES | CLhep predicted at 1 µM [1] [mL/min/kg] | MEC [2] [µM] | Papp A→B at 2 h [3] [×10⁻⁶ cm/s] | also measured
1 | COc1cc(C(=O)N2CC(C)(CCO)OC[C@H]2C)cc2nc(N[C@H](CF)c3cccc(Cl)c3)oc12 (stereo partly drawn) | 56.7 | 0.39 | – | half-life [4]: 1.1 h; Vd [5]: 3.3 L/kg; blood plasma ratio [6]: 0.94; AUC/dose [7]: 0.33 kg·h/L; clearance [8]: 53.3 mL/min/kg; MRT [9]: 1.1 h
2 | O=C(NCc1cccc(Cl)c1)c1ccc2cn(CCN3CCOC3=O)nc2c1 | – | – | 6.2 | clearance [8]: 23.3 mL/min/kg
3 | COc1cc(C(=O)N2CC(C)(CCO)OC[C@H]2C)cc2nc(NCc3cc(Cl)ccn3)oc12 (stereo partly drawn) | 41.7 | 8 | – | half-life [4]: 0.44 h; Vd [5]: 2 L/kg; blood plasma ratio [6]: 1.08; AUC/dose [7]: 0.23 kg·h/L; clearance [8]: 66.7 mL/min/kg; MRT [9]: 0.46 h; NOAEL [10]: > 10000 ng/mL
4 | COc1cc(C(=O)N2CCOC(C)(CCO)C2)cc2nc(N[C@H](C)c3cccc(Cl)c3)oc12 (stereo partly drawn) | 43.3 | 0.58 | – | half-life [4]: 2.7 h; Vd [5]: 5.6 L/kg; bioavailability [11]: 38%; blood plasma ratio [6]: 1.07; AUC/dose [7]: 0.33 kg·h/L; clearance [8]: 48.3 mL/min/kg; MRT [9]: 1.8 h
5 | COc1cc(C(=O)N2CC(C)OCC2C2CC(O)C2)cc2nc(N[C@H](C)c3cccc(Cl)c3)oc12 (stereo partly drawn) | 56.7 | 3.4 | – | –
6 | COc1cc(C(=O)N2C[C@@H](C)OC[C@H]2CCO)cc2nc(N[C@H](C)c3cccc(Cl)c3)oc12 | 38.3 | 1.4 | – | –
7 | COc1cc(C(=O)N2CC(C)OCC2CO)cc2nc(N[C@H](C)c3cccc(Cl)c3)oc12 (stereo partly drawn) | 15.5 | 0.29 | – | half-life [4]: 1.1 h; Vd [5]: 2.7 L/kg; blood plasma ratio [6]: 0.88; AUC/dose [7]: 0.47 kg·h/L; clearance [8]: 40 mL/min/kg; MRT [9]: 1.3 h
8 | COc1cc(C(=O)N2CC(C)OCC2CCO)cc2nc(NCc3cc(Cl)ccn3)oc12 (stereo not drawn) | 20 | 17 | 11.1 | half-life [4]: 0.5 h; Vd [5]: 1.3 L/kg; blood plasma ratio [6]: 1.08; AUC/dose [7]: 0.39 kg·h/L; clearance [8]: 40 mL/min/kg; MRT [9]: 0.51 h; NOAEL [10]: > 10000 ng/mL
9 | CCCCCCOC(=O)NC(=N)c1ccc(NCc2nc3cc(C(=O)N(CCC(=O)OCC)c4ccccn4)ccc3n2C)cc1 [DABIGATRAN ETEXILATE] | – | – | – | half-life [4]: 1.2 h; Vd [5]: 0.54 L/kg; bioavailability [11]: 1.9%; AUC/dose [7]: 3 kg·h/L; clearance [8]: 9.83 mL/min/kg; MRT [9]: 1.6 h
10 | CCCN(CC1CCOC1)C(=O)c1cc(OC)c2oc(NCc3cccc(Cl)c3)nc2c1 (racemic) | 65 | – | 24.6 | –
11 | COc1cc(C(=O)N2CC(C)OCC2C2CC(O)C2)cc2nc(NCc3cc(Cl)ccn3)oc12 (stereo not drawn) | 45 | 8.2 | – | –
12 | CC[C@@H]1CO[C@@](C)(CCO)CN1C(=O)c1cc(OC)c2oc(N[C@H](C)c3cccc(Cl)c3)nc2c1 | 65 | 0.26 | 6.8 | half-life [4]: 1 h; Vd [5]: 3.7 L/kg; blood plasma ratio [6]: 1.07; AUC/dose [7]: 0.32 kg·h/L; clearance [8]: 65 mL/min/kg; MRT [9]: 1.2 h; NOAEL [10]: 1111 ng/mL
13 | COc1cc(C(=O)N2C[C@H](C)OC[C@@H]2CCO)cc2nc(N[C@H](C)c3cccc(Cl)c3)oc12 | 45 | 2.8 | 10.1 | –
14 | COc1cc(C(=O)N2CC(C)(CCO)OC[C@H]2C)cc2nc(N[C@H](C)c3cccc(Cl)c3)oc12 (stereo partly drawn) | 58.3 | 0.29 | – | –
15 | COc1cc(C(=O)N2CC(C)OCC2C2CC(O)C2)cc2nc(N[C@H](CF)c3cccc(Cl)c3)oc12 (stereo partly drawn) | 56.7 | 3 | – | –

Continued, in another order:

Row | CLhep predicted at 1 µM [1] [mL/min/kg] | MEC [2] [µM] | Papp A→B at 2 h [3] [×10⁻⁶ cm/s] | SMILES | also measured
16 | 31.7 | 11 | – | COc1cc(C(=O)N2CC(C)OCC2CCO)cn2nc(NCc3cccc(Cl)c3)nc12 (stereo not drawn) | –
17 | 46.7 | – | – | COc1cc(C(=O)N2CCC(O)C(C)C2)cc2nc(NC3(c4cccc(Cl)c4)CC3)oc12 (racemic) | –
18 | – | 1.3 | – | COc1cc(C(=O)N2CCOCC2(C)C)cc2nc(NCc3cccc(Cl)c3)oc12 | –
19 | 14.3 | 3.6 | 4.1 | COc1cc(C(=O)N2CCC(O)C(C)C2)cc2nc(NCc3cc(Cl)ccn3)oc12 (racemic) | –
20 | 36.7 | – | – | COc1cc(C(=O)N2CC[C@H](O)[C@@H](C)C2)cc2nc(NCc3cccc(Cl)c3)oc12 | –
21 | 61.7 | – | – | CCC1CC(O)C(C)CN1C(=O)c1cc(OC)c2oc(NCc3cccc(Cl)c3)nc2c1 (racemic) | –
22 | 35 | 20 | 7.1 | COc1cc(C(=O)N2CCC(O)C(C)C2)cn2nc(NCc3cccc(Cl)c3)nc12 (racemic) | –
23 | 63.3 | 0.32 | 19.1 | COc1cc(C(=O)N2CC(C)CCC2CCO)cc2nc(NCc3cccc(Cl)c3)oc12 (racemic) | –
24 | 4.5 | 0.81 | 0.94 | COc1cc(C(=O)N2CC(C)C(O)CC2CCO)cc2nc(NCc3cccc(Cl)c3)oc12 (racemic) | –
25 | 56.7 | 2.6 | 12.7 | COc1cc(C(=O)N2CC(C)C(O)CC2C)cc2nc(NCc3cccc(Cl)c3)oc12 (stereo not drawn) | –
26 | 63.3 | 0.26 | 13.8 | COc1cc(C(=O)N2CC(C)C(O)CC2C2CC2)cc2nc(NCc3cccc(Cl)c3)oc12 (racemic) | –
27 | 45 | 1.4 | 8.4 | COc1cc(C(=O)N2CCC(O)C(C)C2)cc2nc(NCc3cccc(Cl)c3)oc12 (racemic) | –
28 | 40 | – | 0.93 | COc1cc(C(=O)N2CCC(O)C(C)C2)cc2nc(NCc3cncc(Cl)c3)oc12 (racemic) | –
29 | – | 0.03 | – | COc1cc(C(=O)N2CC(C)CCC2CCO)cc2nc(NCc3cccc(Cl)c3)oc12 (stereo in doubt; 37b) | CLH ([1]; 1.5 h, 1 µM): 56.7 mL/min/kg
30 | 50 | 13 | 7.2 | COc1cc(C(=O)N2CC(C)OCC2C2CC(O)C2)cn2nc(NCc3cccc(Cl)c3)nc12 (stereo not drawn) | –
31 | – | 8.3 | – | COc1cc(C(=O)N2CCC(O)C(C)C2)cc2nc(NCc3cc(Cl)ccc3O)oc12 (racemic) | –
32 | 21.7 | 3.1 | 7.1 | COc1cc(C(=O)N2CCC(O)CC2)cc2nc(NCc3cccc(Cl)c3)oc12 | –
33 | 58.3 | – | – | COc1cc(C(=O)N2CCCC2(C)C)cc2nc(NCc3cccc(Cl)c3)oc12 | –
34 | 51.7 | 6.3 | – | COc1cc(C(=O)N2CC[C@@H](O)C(C)(C)C2)cc2nc(NCc3cccc(Cl)c3)oc12 (racemic) | –
35 | 46.7 | 15 | 8.1 | COc1cc(C(=O)N2CC(C)(CCO)OC[C@H]2C)cn2nc(NCc3cccc(Cl)c3)nc12 (stereo partly drawn) | half-life [4]: 0.32 h; Vd [5]: 2.2 L/kg; blood plasma ratio [6]: 1.35; AUC/dose [7]: 0.16 kg·h/L; clearance [8]: 76.7 mL/min/kg; MRT [9]: 0.36 h; NOAEL [10]: > 10000 ng/mL
